Measurements taken from ChEMBL document CHEMBL1949556, “Design and synthesis of boronic acid inhibitors of endothelial lipase” (Bioorg Med Chem Lett, 2012).

Legend:
Endothelial lipase [1] = target: T1, Endothelial lipase (Homo sapiens, UniProt Q9Y5X9); assay: Inhibition of human endothelial lipase expressed using recombinant adenovirus using glycerol-tri[9,10(n)-3H]oleate after 1 hr by vesicle assay
T1 sequence (Q9Y5X9 whole entry): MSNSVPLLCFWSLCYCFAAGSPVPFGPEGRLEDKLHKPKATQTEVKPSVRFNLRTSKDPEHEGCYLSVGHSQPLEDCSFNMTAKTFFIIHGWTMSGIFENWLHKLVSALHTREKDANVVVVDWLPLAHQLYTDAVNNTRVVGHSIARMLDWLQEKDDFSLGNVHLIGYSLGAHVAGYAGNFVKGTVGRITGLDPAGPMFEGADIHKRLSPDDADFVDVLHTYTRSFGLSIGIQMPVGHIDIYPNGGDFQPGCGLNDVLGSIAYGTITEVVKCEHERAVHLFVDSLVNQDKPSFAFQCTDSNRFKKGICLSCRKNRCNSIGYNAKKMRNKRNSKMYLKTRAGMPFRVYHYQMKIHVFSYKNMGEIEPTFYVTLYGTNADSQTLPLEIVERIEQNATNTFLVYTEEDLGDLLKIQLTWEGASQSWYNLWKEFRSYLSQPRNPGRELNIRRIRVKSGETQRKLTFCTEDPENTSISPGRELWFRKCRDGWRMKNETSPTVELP
Summary of the method: (§1)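 Vesicle (interfacial catalysis) substrate system; IC50 taken as mean of two independent experiments, each run in duplicate.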

Endothelial lipase [2] = target: T1, Endothelial lipase; assay: Inhibition of human endothelial lipase overexpressed in HUVEC cells using bis-BD-PC and mono-BD-TG as substrate incubated for 10 mins prior to substrate addition by micelle assay; format: cell-based
Summary of the method: (§2)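 Detergent micelle system, which removes interfacial catalysis and gives direct access to the active site; IC50 taken as mean of two independent experiments, each run in duplicate.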

Lipoprotein lipase [3] = target: T2, Lipoprotein lipase (Homo sapiens, UniProt P06858); assay: Inhibition of human lipoprotein lipase expressed using recombinant adenovirus using glycerol-tri[9,10(n)-3H]oleate after 1 hr by vesicle assay; summary of the method: as §1
T2 sequence (P06858 whole entry): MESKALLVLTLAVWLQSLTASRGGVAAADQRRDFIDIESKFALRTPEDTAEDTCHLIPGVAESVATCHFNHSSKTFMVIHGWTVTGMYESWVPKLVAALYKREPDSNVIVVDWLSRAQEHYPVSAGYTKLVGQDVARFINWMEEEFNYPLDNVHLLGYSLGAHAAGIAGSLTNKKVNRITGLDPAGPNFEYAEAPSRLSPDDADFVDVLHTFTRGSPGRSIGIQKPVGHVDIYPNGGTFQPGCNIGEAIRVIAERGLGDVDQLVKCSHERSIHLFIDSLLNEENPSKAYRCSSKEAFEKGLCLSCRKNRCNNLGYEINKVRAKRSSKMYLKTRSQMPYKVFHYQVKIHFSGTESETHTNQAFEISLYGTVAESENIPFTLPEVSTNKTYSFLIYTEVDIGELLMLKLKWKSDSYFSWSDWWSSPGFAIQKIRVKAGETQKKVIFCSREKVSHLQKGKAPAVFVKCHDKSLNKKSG

Lipoprotein lipase [4] = target: T2, Lipoprotein lipase; assay: Inhibition of human lipoprotein lipase expressed in HEK293 cells using bis-BD-PC and mono-BD-TG as substrate incubated for 10 mins prior to substrate addition by micelle assay; summary of the method: as §2
Homo sapiens [5] = species on record: Homo sapiens; assay: Selectivity ratio of IC50 for human lipoprotein lipase by micelle assay to IC50 for human endothelial lipase by micelle assay
Summary of the method: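 Ratio of lipoprotein lipase IC50 to endothelial lipase IC50, both from micelle assays; unitless.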

Homo sapiens [6] = species on record: Homo sapiens; assay: Selectivity ratio of IC50 for human lipoprotein lipase to IC50 for human endothelial lipase by vesicle assay
Summary of the method: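 Ratio of lipoprotein lipase IC50 to endothelial lipase IC50, both from vesicle assays; unitless.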

[7] = target: T3, Endothelial lipase (Homo sapiens) (UniProt Q9Y5X9); assay: Inhibition of human endothelial lipase expressed using recombinant adenovirus using glycerol-tri[9,10(n)-3H]oleate at 50 uM after 1 hr by vesicle assay
T3 sequence (whole entry): T1 sequence (Q9Y5X9 whole entry)
Summary of the method: (§3)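 Vesicle-based substrate system with the test agent at a single 50 μM concentration; percent inhibition of lipase activity reported.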

[8] = target: T4, Lipoprotein lipase (Homo sapiens) (UniProt P06858); assay: Inhibition of human lipoprotein lipase expressed using recombinant adenovirus using glycerol-tri[9,10(n)-3H]oleate at 50 uM after 1 hr by vesicle assay; summary of the method: as §3
T4 sequence (whole entry): T2 sequence (P06858 whole entry)

| Compound | IC50 (Endothelial lipase [1]) [µM] | IC50 (Endothelial lipase [2]) [µM] | IC50 (Lipoprotein lipase [3]) [µM] | IC50 (Lipoprotein lipase [4]) [µM] | Ratio IC50 (Homo sapiens [5]) | Ratio IC50 (Homo sapiens [6]) | inhibition [7] [%] | inhibition [8] [%] |
| --- | --- | --- | --- | --- | --- | --- | --- | --- |
| CCCCCCCCCCCc1ccc(B2OC(C)(C)C(C)(C)O2)cc1 | 4.5 | 1.4 | > 50 | 15 | 11 |  |  |  |
| CCCCCCCCCCCc1ccc(B(O)O)cc1 | 2 | 0.2 | 50 | 1.5 | 7.5 | 25 |  |  |
| CCCCCCCCCc1ccccc1B(O)O | 50 | 11 | > 50 | > 500 | > 50 |  |  |  |
| CCCCCCCCCc1cccc(B(O)O)c1 | 2.8 | 5 | > 50 | 95 | 19 | > 20 |  |  |
| CC1(C)OB(c2ccc(-c3ccoc3)cc2)OC1(C)C | 2.8 | 2.9 | 15 | 33 | 11 | 5.4 |  |  |
| CCCCCc1ccc(B2OC(C)(C)C(C)(C)O2)cc1 | 2.6 | 1.1 | 50 | 21 | 19 | 19 |  |  |
| CCCCCCCCCCCCCCCC=O |  |  |  |  |  |  | 7 | -1 |
| CCCCCCCCCc1ccc(B(O)O)cc1 | 1 | 0.1 | 42 | 1.4 | 14 | 42 |  |  |
| CCCCCCCCCCCCCCCC#N |  |  |  |  |  |  | 4 | 14 |
| CC1(C)OB(c2ccc(-c3ccco3)cc2)OC1(C)C | 1.9 | 1.3 | 9.6 | 35 | 27 | 5 |  |  |
| CCCCCc1ccc(B(O)O)cc1 | 1 | 0.47 | 15 | 3.8 | 8 | 15 |  |  |
| CC1(C)OB(c2ccc(-c3cccs3)cc2)OC1(C)C | 1.9 | 1.6 | 7 | 40 | 25 | 3.7 |  |  |
| CC1(C)OB(c2ccc(-c3ccc4ccccc4c3)cc2)OC1(C)C | 2 | 1.7 | 22 | 15 | 8.8 | 11 |  |  |
| CCCCCCCCCCCCCCCC(=O)C(F)(F)F |  |  |  |  |  |  | 56 | 14 |
| CC1(C)OB(c2ccc(-c3ccccc3)cc2)OC1(C)C | 1 | 1 | 4.4 | 12 | 12 | 4.4 |  |  |
| CCCCCc1cccc(B(O)O)c1 | 12.8 | 22 | 50 | 85 | 3.8 | 4 |  |  |
| CCCCCc1cccc(B2OC(C)(C)C(C)(C)O2)c1 | 4.2 | 35 | 45 | 100 | 2.8 | 11 |  |  |
| CCCCCCCCCCCCCCCB(O)O |  |  |  |  |  |  | 90 | 63 |
| CC1(C)OB(c2ccc(-c3ccc(F)cc3)cc2)OC1(C)C | 1.6 | 1.1 | 55 | 33 | 30 | 34 |  |  |
| CCCc1ccc(B(O)O)cc1 | 2 | 4 | 8 | 12.5 | 3.1 | 4 |  |  |
| CC1(C)OB(c2ccc(-c3ccsc3)cc2)OC1(C)C | 1.3 | 3.1 | 13 | 36 | 12 | 10 |  |  |
| CCCCCCCCCCCCCCCC(=O)C=[N+]=[N-] |  |  |  |  |  |  |  | 20 |
| Cc1ccc(B(O)O)cc1 [TOLYL BORONIC ACID] |  | 22 | 9 | 25 | 1.1 | 0.5 |  |  |
| CCCc1ccc(B2OC(C)(C)C(C)(C)O2)cc1 | 5 | 6 | 25 | 25 | 4.1 | 5 |  |  |
| CCCCCCCCCc1ccc(B2OC(C)(C)C(C)(C)O2)cc1 | 2.5 | 1 | 50 | 15 | 15 | 20 |  |  |
| CCc1ccc(B(O)O)cc1 |  | 19 | 9 | 20 | 1 | 0.3 |  |  |
| CCCCCCCc1ccc(B2OC(C)(C)C(C)(C)O2)cc1 | 3.5 | 1.1 | 55 | 19 | 17 | 16 |  |  |
| CCCCCCCc1ccc(B(O)O)cc1 | 1.7 | 0.32 | 30 | 9 | 28 | 18 |  |  |
| CCCCCCCCCCCCCCCC(=O)CCl |  |  |  |  |  |  | 10 | -10 |
